Screening results as filed in PubChem.
Sampled rows, rich in hits. Any-hit rate of the full collection: about 1.2%.
ARNT TACC3 PPI: disruptors of human ARNT/TACC3 interaction; Q9Y6A5; AlphaScreen His-ARNT PAS-B/GST-TACC3 binding, luminescence; TACC3 fragment carries E629A point mutation; inhibition, % at 9.99 µM; hit rate 0.66% among 390,000;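 active means mean inhibition of replicates at least 50% and at least half of replicates each reaching 50%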;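 further: 0% = complete ARNT plus TACC3 wells and 100% = ARNT alone without TACC3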
CaV13 ICDI inh: Primary screen for inhibitors of IQ motif and Ca2+-dependent inactivation inhibitor domain binding in CACNA1D, Förster resonance energy transfer in living cells, … | HEK cells, CFP/YFP FRET ICDI-IQ, plate reader, 10 min; percent FRET-ratio fall versus neutral wells | inhibition, % at 12.3 µM | hit rate 0.098% among 340,000 | AID 743397;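 active means mean replicate inhibition of at least 30% and at least 1% of replicates passing that level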;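 further: 0% = median of the neutral control wells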
CAL PDZ FP-1: human CAL PDZ-peptide interaction inhibition; Q9HD26; hit rate 0.02% among 330,000; purified CAL PDZ, TMR-peptide fluorescence polarization, 1 h; inhibition, % at 20 µM;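 active means highest replicate inhibition of at least 40%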;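 further: plate controls were DMSO neutral control wells for no effect and unlabeled competitor peptide control wells for full effect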
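material = purified tagged CAL PDZ domain construct (CerCALP) | compound dosing = 20 µM, one dose | times = 1 h at RT | measured by = fluorescence polarization from S- and P-plane intensities, G-factor corrected | read-out = inhibition from polarization loss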
CAL PDZ FP-2: CAL PDZ (human) peptide binding inhibition; hit rate 0.92% among 300,000; inhibition, % at 24.9 µM; purified CAL PDZ, TMR-peptide fluorescence polarization, 1 h; Q9HD26;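 active means mean inhibition of at least 30% with at least half of replicates also reaching 30%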;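 further: 0% = DMSO neutral control and 100% = excess unlabeled competitor peptide PRC23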
* = called active by the depositor; / = no result shown; + = active, no number; ! = repeats disagree.

SMILES	ARNT TACC3 PPI	CaV13 ICDI inh	CAL PDZ FP-1	CAL PDZ FP-2
O=C(NCCCn1ccnc1)C(=O)NCC1OCCN1S(=O)(=O)c1ccc2c(c1)OCCO2 (stereo not drawn)	64.1*	0.4	-1.7	-4.1
COc1ccc(NC(=O)N(C)C[C@@H]2Oc3ccc(NS(=O)(=O)c4cn(C)cn4)cc3CC(=O)N([C@@H](C)CO)C[C@@H]2C)cc1	6.1	/	/	/
O=C(N/N=C/c1ccc(O)c(O)c1O)/C(=C/c1ccc([N+](=O)[O-])cc1)NC(=O)c1ccccc1	64.3*	-3.5	-13.3	-4.4
NCCCNC(=O)c1ccc(/C=N/O)nc1	78.1*	-0.7	-0.7	0.2
Cc1cccc(-c2ccc([C@@H]3[C@H](CO)N4CCCCN(S(=O)(=O)c5cccs5)C[C@@H]34)cc2)c1	-2.4	/	/	/
COc1ccc(NC(=O)Nc2ccc3c(c2)C(=O)N([C@H](C)CO)C[C@H](C)[C@@H](CN(C)CC2CCCCC2)OCCCC[C@H](C)O3)cc1	4.0	/	/	/
O=c1[nH]c(/C=C/c2ccc([N+](=O)[O-])cc2)c([N+](=O)[O-])c(=O)[nH]1	-2.2	7.0	-1.0	-2.0
Cc1nnc(NS(=O)(=O)c2ccc(N=Nc3ccc(N)nc3N)cc2)s1	56.8*	-6.5	1.2	7.1
N#C[C@H]1[C@H](c2ccccc2)[C@H](CO)N1C(=O)c1ccc2c(c1)OCO2	-7.5	/	/	/
Cc1ccc(NS(=O)(=O)c2ccc(Cl)c(N=Nc3c(O)[nH]c(=O)[nH]c3=O)c2)cc1Cl	-2.3	-17.4	-0.1	30.6*
CCN(CC)c1ccc(C(=O)NNC(=O)CCl)cc1	-1.4	-2.9	-0.5	1.1
C(=N\NCc1ccccc1)/c1ccc2ncccc2c1	/	-15.3	/	/
O=C(C[C@@H]1C[C@H]2c3cc(NC(=O)NC4CCCC4)ccc3O[C@H]2[C@H](CO)O1)NCc1ccc2c(c1)OCO2	4.0	/	/	/
CC1=CC2=C(OC1N(C)C)c1cccc3cccc(c13)C2=O (stereo not drawn)	-8.4	/	/	38.6*
O=c1cc(-c2ccccc2F)nc(-c2ccccc2F)o1	2.5	2.9	-1.9	34.0*
Cc1cc2ccccc2n1CCNCc1c(C(=O)N2CCOCC2)nc2ccccn12	-3.9	-15.4	-0.2	82.2*
COCn1c(-c2ccc(OC)cc2)nc2ccccc21	1.1	-4.8	/	107.1*
O=C(COc1ccccc1)Nc1nnc(-c2ccco2)o1	74.1*	1.3	-0.2	-0.9
CCC(C)(C(=O)NC1CCCCC1)N(C)C(=O)c1ccccn1 (stereo not drawn)	-3.4	/	-0.1	53.3*
COC(=O)C1=C(O)/C(=C\c2ccc(OCC(=O)Nc3ccc(OC)cc3)cc2)N=C1C	-0.9	-6.9	-1.4	1.2
CCC(=O)N1CCc2cc(Br)cc(S(=O)(=O)N3CCCCC3CC)c21 (stereo not drawn)	/	-2.2	-1.2	73.7*
CCCCCCn1nc(C(=O)N(CCCC)c2c(N)n(CCC)c(=O)[nH]c2=O)c2ccccc2c1=O	-0.2	-2.2	2.0	46.6*
O=C(C1=C(O)C(=O)N(CCN2CCOCC2)C1c1ccccc1)c1cccs1 (stereo not drawn)	8.4	-4.3	-0.5	31.5*
COc1cc(NCc2ccccc2)c2ncn(C(C)C)c2c1	13.9	-5.2	1.3	-0.5
CC(=O)Nc1cccc(NC(C)=O)n1	-0.6	-4.1	-1.6	-1.3
SMILES	ARNT TACC3 PPI	CaV13 ICDI inh	CAL PDZ FP-1	CAL PDZ FP-2
Cn1c(N)c(S(=O)(=O)N2CCCC2)c(=O)n(C)c1=O	-1.4	-5.2	-0.7	46.5*
C[C@@H]1CN([C@@H](C)CO)C(=O)c2cc(NC(=O)c3ccncc3)ccc2O[C@@H]1CN(C)C(=O)Nc1ccc(F)cc1	1.8	/	/	/
C[C@H]1CN([C@@H](C)CO)C(=O)c2cc(C#Cc3cccc(F)c3)cnc2O[C@H]1CN(C)CC1CCCC1	0.4	/	/	/
Cc1cccc(-c2ncc(CN3CCCC(CO)(Cc4cccc(Cl)c4)C3)cn2)c1 (stereo not drawn)	0.1	13.2	16.4	57.2*
Cc1ccccc1N1CCN(C2=NC(=O)/C(=C/c3cn[nH]c3-c3ccccc3)S2)CC1	20.7*	-5.3	-3.2	-1.8
COC(=O)C(NNc1ccccc1)(NC(=O)c1cccc(F)c1)C(F)(F)F (stereo not drawn)	-3.4	/	-0.2	49.8*
Cc1ccc(NC(=O)CN(C)C(=O)c2ccc3[nH]c4c(c3c2)CC(C)CC4)cc1 (stereo not drawn)	1.7	-17.4	0.2	74.0*
C/C=C/c1ccc([C@H]2[C@@H](CNC(C)=O)N(C(=O)Cc3cccnc3)[C@H]2CO)cc1	1.2	/	/	/
Cc1ccccc1CNC(=O)c1ccc2ccccc2n1	-8.0	-3.0	-1.4	76.2*
COc1cc([N+](=O)[O-])cc(/C=N/NC(=O)Cn2nc(C)cc2C)c1O	63.3*	-9.4	-2.4	2.9
COc1ccc(CCNC(=O)CCn2c(=O)[nH]c3cc(OC)c(OC)cc3c2=O)cc1OC	-9.3	-5.5	-0.9	40.2*
CO[C@H](CN(C)Cc1ccc2c(c1)OCO2)[C@@H](C)CN(C(=O)Nc1ccc(F)cc1)[C@H](C)CO	9.1	/	/	/
CC1CCCCC1NC(=O)CN1C(=O)c2cccc(N)c2C1=O (stereo not drawn)	-3.3	+	0.4	7.8
Cn1c(-c2cc3ccc(OC(=O)C(C)(C)C)cc3oc2=O)nc2ccccc21	-6.6	21.5	-0.9	-3.4
C[C@@H]1CCC(=O)N(C[C@@H](C)CC#N)CC1	-5.8	0.8	-0.4	-3.0
C[C@@H]1CCCCO[C@@H](CN(C)Cc2ccc3c(c2)OCO3)[C@H](C)CN([C@H](C)CO)C(=O)c2cc(NC(=O)Nc3ccccc3)ccc2O1	25.2	/	/	/
C[C@H]1CN([C@@H](C)CO)C(=O)c2cc(NC(=O)C3CC3)ccc2O[C@H]1CN(C)Cc1ccncc1	-3.1	/	/	/
COc1cc2c(cc1OC)C(c1cc3ccc(C)cc3[nH]c1=O)N(C(=O)c1ccco1)CC2 (stereo not drawn)	/	-2.2	-2.1	40.6*
CNC[C@H]1Oc2ccc(NS(=O)(=O)c3ccccc3)cc2C(=O)N([C@@H](C)CO)C[C@H]1C	-2.0	/	/	/
C[C@@H](CC#N)CN1CC[C@H](C(C)(C)C)CCC1=O	1.2	33.5*	0.6	-1.7
O=C(NCc1nnnn1-c1ccc(F)cc1)C(=O)c1c[nH]c2ccccc12	/	-3.8	/	/
CC(C)c1ccc(/C=C2\Oc3c(ccc(O)c3CN3CCN(C)CC3)C2=O)cc1	/	+	-1.6	-4.6
O=C(C[C@@H]1CC[C@@H]2[C@H](COC[C@H](O)CN2C(=O)C2CCOCC2)O1)NCc1ccncc1	0.7	/	/	/
CCOC(=O)c1ccc(NC(=O)CSc2ccc(-c3cccnc3)nn2)cc1	-4.5	-18.9	-2.5	1.9
O=C(NCC[C@H]1CC[C@@H](NS(=O)(=O)Cc2ccccc2)[C@@H](CO)O1)C1CC1	-10.6	/	/	/
C[C@@H]1CCCCO[C@H](CN(C)C(=O)Cc2ccccc2)[C@H](C)CN([C@@H](C)CO)C(=O)c2cc(NC(=O)Cc3ccccc3)ccc2O1	0.2	/	/	/
Cc1c(S(=O)(=O)N2CCCC2)c(=O)n(C)c(=O)n1C	-2.2	-5.7	-2.0	-2.8
Cc1ccc(S(=O)(=O)Nc2ccc3c(c2)C(=O)N([C@H](C)CO)C[C@@H](C)[C@H](CN(C)S(=O)(=O)c2ccc(C)cc2)O3)cc1	2.4	/	/	/
O=C(N/N=C/c1cc2c(cc1Br)OCO2)c1cccnc1	/	-4.5	-2.7	-4.1
